We go through seven compounds from ChEMBL document CHEMBL1148329, “Synthesis and structure-activity studies on N-[5-(1H-imidazol-4-yl)-5,6,7,8-tetrahydro-1-naphthalenyl]methanesulfonamide, an imidazole-containing alpha(1A)-adrenoceptor agonist” (J Med Chem, 2004).

Test [1] has as its system Canis familiaris. Briefly: Uroselectivity was determined by measuring effective dose required for 20 mmHg increase of mean arterial pressure (MAP) in vivo in dog; IA = Inactive. The test is classed as functional, organism-based. As to conditions: Canis lupus familiaris; Artery. Put shortly:
(§1)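 Dog model recording intraurethral pressure (IUP) and mean arterial pressure (MAP) simultaneously. Increasing iv doses given, maximal effect of each dose taken. Doses giving a 5 mmHg rise in IUP (ED Δ5) or 20 mmHg rise in MAP (ED Δ20) were calculated, in nmol/kg ± SEM, n ≥ 4 (2 or 3 where footnoted).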

Test [2] deals with Canis familiaris. The test can be described thus: Uroselectivity was determined by measuring effective dose required for 5 mmHg increase of intraurethral pressure (IUP) in vivo in dog; IA = Inactive. Format: functional, organism-based. As to conditions: Canis lupus familiaris. Put shortly:
as §1

In test [3] the target is T1, Alpha-1A adrenergic receptor (Oryctolagus cuniculus) (UniProt O02824).
T1 sequence (whole entry): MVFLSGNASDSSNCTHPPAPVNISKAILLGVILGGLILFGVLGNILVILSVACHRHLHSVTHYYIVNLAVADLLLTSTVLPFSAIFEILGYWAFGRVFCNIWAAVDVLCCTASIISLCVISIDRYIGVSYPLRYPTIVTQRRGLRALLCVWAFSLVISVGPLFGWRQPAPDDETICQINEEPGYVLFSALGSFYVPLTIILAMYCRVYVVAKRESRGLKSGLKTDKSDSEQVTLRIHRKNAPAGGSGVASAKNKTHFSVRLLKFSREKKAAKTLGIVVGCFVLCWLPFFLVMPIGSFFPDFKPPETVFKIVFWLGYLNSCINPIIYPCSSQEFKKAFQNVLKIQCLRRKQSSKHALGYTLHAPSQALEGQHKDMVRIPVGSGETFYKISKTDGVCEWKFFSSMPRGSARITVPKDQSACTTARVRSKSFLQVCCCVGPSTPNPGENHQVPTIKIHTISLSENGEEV
The test can be described thus: Efficacy relative to phenylephrine (PE) to constrict tissue containing the alpha-1A adrenergic receptor in rabbit urethra. The test is classed as functional, tissue-based. Put shortly: (§2)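 α1-agonist dose–response curves in isolated tissue: rabbit urethra (α1A), rat spleen (α1B), rat aorta (α1D). Agonist potency and efficacy read from the concentration–response curves.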

Test [4] addresses T2, Alpha-1A adrenergic receptor (Bos taurus, UniProt P18130).
T2 sequence (P18130 whole entry): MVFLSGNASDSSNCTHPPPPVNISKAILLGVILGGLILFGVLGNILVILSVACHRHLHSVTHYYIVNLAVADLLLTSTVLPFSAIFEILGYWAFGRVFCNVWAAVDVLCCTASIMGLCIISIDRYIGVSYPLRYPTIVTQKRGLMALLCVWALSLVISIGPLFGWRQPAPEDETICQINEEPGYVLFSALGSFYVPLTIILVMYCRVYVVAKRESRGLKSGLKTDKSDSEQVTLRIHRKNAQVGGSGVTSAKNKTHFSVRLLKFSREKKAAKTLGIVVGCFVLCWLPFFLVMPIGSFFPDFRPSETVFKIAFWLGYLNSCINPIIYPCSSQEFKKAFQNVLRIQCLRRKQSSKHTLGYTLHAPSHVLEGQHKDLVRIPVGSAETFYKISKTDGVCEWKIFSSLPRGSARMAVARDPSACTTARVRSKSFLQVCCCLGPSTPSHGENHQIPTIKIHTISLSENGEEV
The test can be described thus: In vitro binding affinity towards alpha-1A adrenergic receptor of bovine clone in radioligand binding assay.

Test [5] concerns the target Alpha adrenergic receptor 1A and 1B (Rattus norvegicus) (UniProt P15823+P43140). The test can be described thus: Selectivity is ratio of pKi (binding affinity) of alpha-1B receptor to that of alpha-1A receptor. The test is classed as protein assay.
Test [6] deals with T3, Alpha-1B adrenergic receptor (Mesocricetus auratus, UniProt P18841).
T3 sequence (P18841 whole entry): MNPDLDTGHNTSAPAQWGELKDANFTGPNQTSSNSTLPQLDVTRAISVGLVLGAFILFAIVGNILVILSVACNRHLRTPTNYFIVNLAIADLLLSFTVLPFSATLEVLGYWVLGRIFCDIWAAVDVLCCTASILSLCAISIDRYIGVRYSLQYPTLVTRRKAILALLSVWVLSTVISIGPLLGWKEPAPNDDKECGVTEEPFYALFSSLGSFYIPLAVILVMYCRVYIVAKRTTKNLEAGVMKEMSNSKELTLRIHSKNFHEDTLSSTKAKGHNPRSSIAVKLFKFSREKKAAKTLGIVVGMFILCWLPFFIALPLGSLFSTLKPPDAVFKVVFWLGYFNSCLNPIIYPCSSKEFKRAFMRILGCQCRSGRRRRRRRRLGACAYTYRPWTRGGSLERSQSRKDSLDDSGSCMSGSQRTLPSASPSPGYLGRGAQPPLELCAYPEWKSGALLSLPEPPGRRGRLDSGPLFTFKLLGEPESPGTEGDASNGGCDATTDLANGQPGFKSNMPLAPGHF
The test can be described thus: In vitro binding affinity towards alpha-1B adrenergic receptor of hamster clone in radioligand binding assay. Format: single protein. Put shortly: (§3)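 Radioligand binding at α1 subtypes: α1A from rat submaxillary gland, α1B hamster clone, α1D rat clone. Run essentially per an earlier method.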

Test [7] addresses T4, Alpha-1D adrenergic receptor (Rattus norvegicus, UniProt P23944).
T4 sequence (P23944 whole entry): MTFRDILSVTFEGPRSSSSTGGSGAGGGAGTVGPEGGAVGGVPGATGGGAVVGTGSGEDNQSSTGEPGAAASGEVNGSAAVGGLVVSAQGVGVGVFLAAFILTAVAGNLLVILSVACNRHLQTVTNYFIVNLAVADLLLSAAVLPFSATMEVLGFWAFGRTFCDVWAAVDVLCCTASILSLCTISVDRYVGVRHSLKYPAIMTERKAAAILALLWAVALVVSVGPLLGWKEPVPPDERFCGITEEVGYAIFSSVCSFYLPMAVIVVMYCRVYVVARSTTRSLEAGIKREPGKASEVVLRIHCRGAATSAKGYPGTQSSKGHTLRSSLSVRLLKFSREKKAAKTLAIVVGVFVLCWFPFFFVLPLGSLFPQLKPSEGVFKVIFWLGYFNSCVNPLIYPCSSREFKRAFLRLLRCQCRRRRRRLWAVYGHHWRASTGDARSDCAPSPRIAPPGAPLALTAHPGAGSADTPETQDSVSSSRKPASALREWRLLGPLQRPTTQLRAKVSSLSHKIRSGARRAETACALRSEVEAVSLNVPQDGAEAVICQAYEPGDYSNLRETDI
The test can be described thus: In vitro binding affinity towards alpha-1D adrenergic receptor of rat clone in radioligand binding assay. An outline of the steps: as §3

Test [8] addresses Alpha adrenergic receptor 1A and 1D (Rattus norvegicus) (UniProt P23944+P43140). Briefly: Selectivity is ratio of pKi (binding affinity) of Alpha-1D to that of alpha1A. Format: protein assay.
The target in test [9] is Alpha-1A adrenergic receptor (Oryctolagus cuniculus) (UniProt O02824). Briefly: Functional agonism of the compounds to constrict tissue containing the alpha-1A adrenergic receptor in rabbit urethra; Inactive.
Test [10] concerns the target T5, Alpha-1A adrenergic receptor (Rattus norvegicus, UniProt P43140).
T5 sequence (P43140 whole entry): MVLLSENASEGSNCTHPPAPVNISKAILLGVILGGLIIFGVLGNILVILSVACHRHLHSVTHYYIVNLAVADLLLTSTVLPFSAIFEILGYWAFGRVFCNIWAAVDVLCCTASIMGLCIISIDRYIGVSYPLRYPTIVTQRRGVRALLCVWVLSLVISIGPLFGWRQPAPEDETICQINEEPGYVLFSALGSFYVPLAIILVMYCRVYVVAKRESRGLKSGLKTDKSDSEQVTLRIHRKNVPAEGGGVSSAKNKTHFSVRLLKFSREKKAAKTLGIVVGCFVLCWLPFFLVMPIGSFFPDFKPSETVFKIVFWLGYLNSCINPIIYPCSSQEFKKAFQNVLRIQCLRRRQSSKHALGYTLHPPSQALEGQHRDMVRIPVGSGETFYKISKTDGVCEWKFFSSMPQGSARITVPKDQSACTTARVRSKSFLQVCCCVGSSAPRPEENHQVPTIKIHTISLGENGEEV
Briefly: In vitro binding affinity towards alpha-1A adrenergic receptor of rat submaxillary gland in radioligand binding assay. An outline of the steps: as §3

The target in test [11] is T6, Alpha-2B adrenergic receptor (Rattus norvegicus, UniProt P19328).
T6 sequence (P19328 whole entry): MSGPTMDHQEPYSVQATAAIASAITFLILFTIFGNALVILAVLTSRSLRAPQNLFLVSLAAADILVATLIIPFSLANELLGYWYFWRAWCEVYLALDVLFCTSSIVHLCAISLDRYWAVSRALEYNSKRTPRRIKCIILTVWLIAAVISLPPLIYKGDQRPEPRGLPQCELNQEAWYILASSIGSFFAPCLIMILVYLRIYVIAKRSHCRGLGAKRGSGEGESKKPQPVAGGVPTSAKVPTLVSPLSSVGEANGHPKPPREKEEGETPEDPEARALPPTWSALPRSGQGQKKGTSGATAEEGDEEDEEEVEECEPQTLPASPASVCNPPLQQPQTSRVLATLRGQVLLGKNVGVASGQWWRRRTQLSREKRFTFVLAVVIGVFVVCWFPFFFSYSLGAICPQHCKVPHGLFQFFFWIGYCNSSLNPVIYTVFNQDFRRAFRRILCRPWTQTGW
Briefly: In vitro binding affinity towards alpha-2B adrenergic receptor of rat neonatal lung in radioligand binding assay.

Test [12] has as its system Canis familiaris. The test can be described thus: Uroselectivity was determined by measuring effective dose required for 5 mmHg increase of intraurethral pressure (IUP) in vivo in dog. The test is classed as functional, Canis lupus familiaris. Put shortly: as §1
Test [13] concerns Canis familiaris. Briefly: Uroselectivity was determined by measuring effective dose required for 20 mmHg increase of mean arterial pressure (MAP) in vivo in dog. Format: functional, Canis lupus familiaris, Artery. Put shortly:
as §1

The target of test [14] is T7, Alpha-1D adrenergic receptor (Rattus norvegicus) (UniProt P23944).
T7 sequence (whole entry): T4 sequence (P23944 whole entry)
Briefly: Functional agonism of the compounds to constrict tissue containing the alpha-1D adrenergic receptor in rat aorta. Format: tissue-based. Put shortly:
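Agonist dose–response curves were run on isolated tissue: rabbit urethra for α1A, rat spleen for α1B, and rat aorta for α1D.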

Test [15] addresses T8, Alpha-2A adrenergic receptor (Homo sapiens, UniProt P08913).
T8 sequence (P08913 whole entry): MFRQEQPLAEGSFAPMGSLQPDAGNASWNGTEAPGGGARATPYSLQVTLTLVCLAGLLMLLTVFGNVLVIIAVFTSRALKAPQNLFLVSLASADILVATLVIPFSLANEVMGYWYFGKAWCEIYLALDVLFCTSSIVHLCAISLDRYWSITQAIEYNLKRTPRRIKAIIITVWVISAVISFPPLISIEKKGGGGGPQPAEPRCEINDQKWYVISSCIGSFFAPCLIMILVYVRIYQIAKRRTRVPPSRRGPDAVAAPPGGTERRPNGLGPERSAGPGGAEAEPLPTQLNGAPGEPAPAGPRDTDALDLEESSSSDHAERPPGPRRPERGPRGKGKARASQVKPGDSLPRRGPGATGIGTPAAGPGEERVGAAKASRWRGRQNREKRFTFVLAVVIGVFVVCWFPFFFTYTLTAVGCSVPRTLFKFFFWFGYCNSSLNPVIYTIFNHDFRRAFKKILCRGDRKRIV
The test can be described thus: In vitro binding affinity towards alpha-2A adrenergic receptor of human clone in radioligand binding assay.

For test [16], the target named is T7, Alpha-1D adrenergic receptor (Rattus norvegicus). Briefly: Efficacy relative to phenylephrine (PE) constrict tissue containing the alpha-1D adrenergic receptor in rat aorta. The test is classed as functional, tissue-based. Put shortly:
as §2

The nature of test [17]: Relative affinities for alpha-2a and alpha-1A receptors.
The next test is filed under the species Rattus norvegicus. The test can be described thus: Relative affinities for alpha2B and alpha1A receptors.

Activity calls are given as the source filed them. The rule behind the calls is not given here. A value given as a limit tells only on which side of the number the result lay.

Sequence of Alpha adrenergic receptor 1A and 1B (Rattus norvegicus) (P15823 whole entry, looked up, one chain of several): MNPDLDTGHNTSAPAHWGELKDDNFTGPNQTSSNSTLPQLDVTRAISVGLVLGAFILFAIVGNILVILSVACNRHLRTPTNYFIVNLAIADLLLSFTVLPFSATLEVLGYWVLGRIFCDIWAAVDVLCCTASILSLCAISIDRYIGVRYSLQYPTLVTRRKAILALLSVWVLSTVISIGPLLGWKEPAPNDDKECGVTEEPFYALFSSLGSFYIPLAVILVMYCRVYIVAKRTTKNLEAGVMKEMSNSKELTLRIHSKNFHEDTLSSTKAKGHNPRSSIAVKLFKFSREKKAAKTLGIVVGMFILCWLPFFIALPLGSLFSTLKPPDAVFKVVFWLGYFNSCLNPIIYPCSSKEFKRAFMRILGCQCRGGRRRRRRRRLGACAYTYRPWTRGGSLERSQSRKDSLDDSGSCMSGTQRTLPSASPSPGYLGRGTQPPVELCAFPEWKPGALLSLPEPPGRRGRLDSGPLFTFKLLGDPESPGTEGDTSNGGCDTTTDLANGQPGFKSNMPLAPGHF

For the compound `Cn1cnc(C2CCCc3c(NS(C)(=O)=O)cccc32)c1` (stereo unspecified), in the test with Canis familiaris [1], the “ED delta20” value was “inactive”. Further, the “ED delta5” value with Canis familiaris [2] was “inactive”. This compound also came in with an Efficacy in [3] of 40%.

As for `O=S(=O)(Nc1cccc2c1CCCC2c1c[nH]cn1)c1ccc2ccccc2c1` (stereo unspecified), the Ki – broadly, a dissociation constant, usually derived from enzyme kinetics or from competition with a known ligand – is 692 nM in [4], 214 nM in [6] and 100 nM in [7]. For the same compound, the Selectivity in test [5] came to 1; in [8], 0.4. Further, the pD2 result in [9] was “inactive”.

Take `CCS(=O)(=O)Nc1cccc2c1CCCC2CN` (stereo unspecified): the Selectivity in test [5] and in test [8] was more than 10 in each case. Also, the inhibitory constant (Ki) is more than 10000 nM in [6], 794 nM in test [10] and more than 10000 nM in test [7]. The pD2 entry in test [9] is “inactive”.

`CS(=O)(=O)Nc1c(O)ccc2c1CCCC2C1=NCCN1` (stereo unspecified): the inhibition constant Ki was 245 nM in test [11], 2950 nM in test [6], 1480 nM in [7] and 33.1 nM in [15]. In addition, the “ED delta5” value in the test with Canis familiaris [12] came to 0.16 nM/kg. Moreover, in the test with Canis familiaris [13], the “ED delta20” value amounted to 0.27 nM/kg. Also, in test [14], the pD2 amounted to 5.59. Also, the Efficacy in test [16] was 100%; in test [3], 88%.

For `CCS(=O)(=O)Nc1cccc(C2CCNC2)c1` (stereo unspecified), the Selectivity is more than 20 in test [5] and 2 in test [8]. Further, the Ki is more than 10000 nM in test [6], 501 nM in [10] and 1000 nM in test [7]. In addition, in test [9], the pD2 entry was “inactive”.

For the compound `Oc1cccc2c1CCCC2c1c[nH]cn1` (stereo unspecified), the inhibition constant (Ki) is 115 nM in test [4]; 3.8 nM in test [11]; 145 nM in test [6]; 30.9 nM in test [7]; 8.71 nM in test [15]. Also, the Selectivity in test [5] turned out to be 3; in test [17] it was 0.2; in test [8], 1; in the test listed under Rattus norvegicus it was 0.1.

As to `CS(=O)(=O)Nc1cccc2c1CCC=C2c1c[nH]cn1`, the “ED delta20” value with Canis familiaris [1] was “inactive”. Further, the “ED delta5” value in the test with Canis familiaris [2] is “inactive”.
